Blank lines part the entries; values can stand above or below the compound they belong to. Activity calls are given as the source filed them. No cut-off for these calls is given here.
What was measured:
Rattus norvegicus [1] = organism: Rattus norvegicus; experiment: Percent recovery was evaluated in rat; type: functional, organism-based
Procedure, shortened: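 Same rat uterus preparation. […] Its pD2 is compared with the initial control pD2. The difference against concurrent control gives percentage recovery of agonist response.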

Oryctolagus cuniculus [2] = experiment: Selectivity was determined as response after administration (0.1 ug/mg/kg) to that of preantagonist response in rabbit; B2 block only; type: functional, organism-based
[3] = In vitro stability was measured in porcine kidney tissue preparation; type: ADME, Sus scrofa; settings: pig
Procedure, shortened: (§1)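 Lung or kidney cortical membranes made by differential centrifugation and stored at -20 °C. Dilutions in PBS: porcine kidney 1:10, rat kidney 1:100, porcine lung 1:1. Compound at 1 mM in PBS, 10 μL, incubated with 90 μL diluted membranes for various times. Quenched with ethanol, centrifuged.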

[4] = In vitro stability was measured in human plasma tissue preparation; type: ADME
B2 bradykinin receptor [5] = target: T1, B2 bradykinin receptor (Homo sapiens, UniProt P30411); experiment: Binding affinity towards Bradykinin receptor B2 in human S34 clone cells; type: cell-based
T1 sequence (P30411 whole entry): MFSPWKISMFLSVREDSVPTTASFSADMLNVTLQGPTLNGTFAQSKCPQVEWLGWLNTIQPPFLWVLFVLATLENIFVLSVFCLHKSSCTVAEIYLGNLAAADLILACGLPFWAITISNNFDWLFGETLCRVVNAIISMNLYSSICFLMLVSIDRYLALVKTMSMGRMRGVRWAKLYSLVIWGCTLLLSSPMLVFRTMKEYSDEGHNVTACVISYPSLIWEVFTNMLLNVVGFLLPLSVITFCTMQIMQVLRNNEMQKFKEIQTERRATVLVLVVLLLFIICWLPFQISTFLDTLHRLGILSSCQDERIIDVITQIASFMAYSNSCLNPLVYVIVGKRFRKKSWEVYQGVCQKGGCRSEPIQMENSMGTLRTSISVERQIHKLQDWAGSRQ

[6] = target: B1 bradykinin receptor (Oryctolagus cuniculus); experiment: In vitro Bradykinin receptor B1 antagonist activity in functional tissue within rabbit aorta
[7] = Binding affinity towards bradykinin receptor using [3H]BK as radioligand in guinea pig ileum; type: tissue-based, Cavia porcellus
Procedure, shortened: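 Ileal membranes from Duncan-Hartley guinea pigs, 0.2 mg/mL, room temperature in 25 mM TES pH 6.8 with 1,10-phenanthroline, DTT, captopril, bacitracin, thiorphan, 0.1% BSA. […] Filtered on PEI-pretreated GF/B, washed with cold Tris pH 7.5/NaCl/BSA, scintillation counted. Mean ± SD, n = 4.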

B2 bradykinin receptor [8] = target: T2, B2 bradykinin receptor (Rattus norvegicus, UniProt P25023); experiment: In vitro Bradykinin receptor B2 antagonist activity by using rat uterus functional assay; type: tissue-based; settings: read-out: pA2 (converted)
T2 sequence (P25023 whole entry): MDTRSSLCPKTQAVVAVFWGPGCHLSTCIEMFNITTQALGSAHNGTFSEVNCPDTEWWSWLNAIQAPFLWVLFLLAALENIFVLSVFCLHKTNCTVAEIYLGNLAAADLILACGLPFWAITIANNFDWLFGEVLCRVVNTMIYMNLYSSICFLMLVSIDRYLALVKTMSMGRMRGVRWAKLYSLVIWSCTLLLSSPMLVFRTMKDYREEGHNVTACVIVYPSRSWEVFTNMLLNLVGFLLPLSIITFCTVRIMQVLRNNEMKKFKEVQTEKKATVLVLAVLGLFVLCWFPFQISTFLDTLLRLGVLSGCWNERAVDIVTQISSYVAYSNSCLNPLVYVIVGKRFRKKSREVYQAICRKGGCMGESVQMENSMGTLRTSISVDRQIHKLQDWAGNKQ
Procedure, shortened: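 Uterine horns from female Sprague-Dawley rats primed with stilbesterol (100 μg/kg) 18 h earlier. Tissue held at 1 g tension in De Jalon's solution, 31 °C, aerated. Potency by Arunlakshana-Schild analysis.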

[9] = In vitro stability was measured in rat kidney tissue preparation; type: ADME; procedure, shortened: as §1
[10] = In vitro stability was measured in porcine lung tissue preparation; type: ADME, Sus scrofa; settings: pig; procedure, shortened: as §1
Oryctolagus cuniculus [11] = experiment: Effective dose for bradykinin B2 activity after administration (0.03 ug/kg/min) in rabbit; type: functional
Oryctolagus cuniculus [12] = experiment: Effective dose for bradykinin B1 activity after administration (3 ug/kg/min) in rabbit; type: functional
Oryctolagus cuniculus [13] = experiment: Effective dose for bradykinin B1 activity after administration (10 ug/kg/min) in rabbit; type: functional
Oryctolagus cuniculus [14] = experiment: Percent inhibition after intravenously administration compound at 60 min in rabbit; expressed as percent inhibition; type: functional
Oryctolagus cuniculus [15] = experiment: Effective dose for bradykinin B1 activity after administration (1 ug/kg/min) in rabbit; type: functional
Oryctolagus cuniculus [16] = experiment: Effective dose for bradykinin B2 activity after administration (0.1 ug/kg/min) in rabbit; type: functional
Oryctolagus cuniculus [17] = experiment: Effective dose for bradykinin B2 activity after administration (0.01 ug/kg/min) in rabbit; type: functional
Rattus norvegicus [18] = experiment: Percent inhibition after subcutaneously administration compound at 3H in rat; expressed as percent inhibition; type: functional

Compound: NC(N)=NCCCC(N)C(=O)NC(CCCN=C(N)N)C(=O)N1CCC[C@H]1C(=O)N1C[C@H](O)C[C@H]1C(=O)NCC(=O)N[C@@H](Cc1cccs1)C(=O)N[C@@H](CO)C(=O)N1Cc2ccccc2C[C@@H]1C(=O)N(CC(=O)NC(CCCN=C(N)N)C(=O)O)C1CCCCC1 (stereo in doubt) [listing 1 of 3 here]
Recovery (Rattus norvegicus [1]): 73%
Selectivity (Oryctolagus cuniculus [2]): inactive

half-life [3]: > 6 h
half-life [4]: > 6 h
Ki (B2 bradykinin receptor [5]): 0.24 nM
IC50 [6]: > 10000 nM
Kb (B2 bradykinin receptor [8]): 0.49 nM
half-life [9]: > 6 h
half-life [10]: > 6 h
Compound: NC(N)=NCCCC(N)C(=O)NC(CCCN=C(N)N)C(=O)N1CCC[C@H]1C(=O)N1C[C@H](O)C[C@H]1C(=O)NCC(=O)N[C@@H](Cc1cccs1)C(=O)N[C@@H](CO)C(=O)N1Cc2ccccc2C[C@@H]1C(=O)N(CC(=O)NC(CCCN=C(N)N)C(=O)O)C1CCCCC1 (stereo in doubt) [listing 2 of 3 here]
Log Ki [7]: -10.11

half-life [3]: > 6 h
half-life [4]: > 6 h
Kb (B2 bradykinin receptor [8]): 0.316 nM
half-life [9]: > 6 h
half-life [10]: > 6 h
Compound: NC(N)=NCCC[C@@H](N)C(=O)N[C@@H](CCCN=C(N)N)C(=O)N1CCC[C@H]1C(=O)N1C[C@H](O)C[C@H]1C(=O)NCC(=O)N[C@@H](Cc1cccs1)C(=O)N[C@@H](CO)C(=O)N1Cc2ccccc2C[C@@H]1C(=O)N1[C@H](C(=O)N[C@@H](CCCN=C(N)N)C(=O)O)C[C@@H]2CCCC[C@@H]21 [ICATIBANT]

Compound: NC(N)=NCCCC(N)C(=O)NC(CCCN=C(N)N)C(=O)N1CCC[C@H]1C(=O)N1C[C@H](O)C[C@H]1C(=O)NCC(=O)N[C@@H](Cc1cccs1)C(=O)N[C@@H](CO)C(=O)N1Cc2ccccc2C[C@@H]1C(=O)N(CC(=O)NC(CCCN=C(N)N)C(=O)O)C1CCCCC1 (stereo in doubt) [listing 3 of 3 here]
ED50 (Oryctolagus cuniculus [11]): 0.051 µg/mg/kg
ED50 (Oryctolagus cuniculus [12]): 2.9 µg/mg/kg
ED50 (Oryctolagus cuniculus [13]): 2.9 µg/mg/kg
Inhibition (Oryctolagus cuniculus [14]): 100%
ED50 (Oryctolagus cuniculus [15]): 2.9 µg/mg/kg
ED50 (Oryctolagus cuniculus [16]): 0.051 µg/mg/kg
ED50 (Oryctolagus cuniculus [17]): 0.051 µg/mg/kg
Inhibition (Rattus norvegicus [18]): 100%

— ChEMBL document CHEMBL1129039 (J Med Chem, 1996)
